Experimental data from different studies.
Protocols differ between the studies behind these lines.
Target: Mitogen-activated protein kinase 6 (MAPK6, Homo sapiens, UniProt Q16659)

O=C(NCC1CCOCC1)c1n[nH]cc1NC(=O)c1c(F)cccc1F — remaining binding (binding, competition with immobilised ligand; 1 µM): 86%
CC1CCCN1c1nccc(-c2cnn3ncccc23)n1 (stereo not shown) — remaining binding (binding; 1 µM): 89%
C[C@@]1(Cc2ccc(C#N)cc2)C(=O)N(c2cc(Cl)cc(Cl)c2)c2ncc(C(=O)NC3(c4nc(C5CCC5)no4)CC3)n21 — remaining binding (cell-free assay, competition with immobilised ligand; 1 µM): 100%
O=C(c1ccc(Nc2ncc(Cl)c(-c3ccc(Cl)s3)n2)cc1)N1CCC(N2CCCC2)CC1 — remaining binding (binding, competition with immobilised ligand; 1 µM): 0%
CN(C(=O)c1ccccc1)c1cc(N(C)c2ccc3c(c2)CCc2ccc(C(=O)NCCN4CCOCC4)cc2C3=O)ccc1F — remaining binding (cell-free assay, competition with immobilised ligand; 1 µM): 100%
CCN1CCN(Cc2ccc(C(=O)Nc3ccc(C)c(Oc4ccc5c(c4)CC(=O)N5)c3)cc2C(F)(F)F)CC1 — remaining binding (binding, competition with immobilised ligand; 1 µM): 100%
CCCOc1ccc([C@H]2[C@H](C(=O)O)[C@@H](c3ccc4c(c3)OCO4)CN2CC(=O)Nc2c(CC)cccc2CC)cc1 — remaining binding (cell-free assay, competition with immobilised ligand; 1 µM): 92%
COc1cnc(Nc2cccc(S(N)(=O)=O)c2)nc1N1CCN(c2ccccc2)CC1 — remaining binding (binding, competition with immobilised ligand; 1 µM): 100%
FC(F)(F)Oc1cccc(-c2cnc3ccc(-c4ccncc4)nn23)c1 — remaining binding (cell-free assay, competition with immobilised ligand; 5 µM): 91%
CC(C)CC(=O)N1CCc2nc(-c3ccc(Br)cc3)nc(N(C)Cc3ccccc3)c2C1 — remaining binding (cell-free assay, competition with immobilised ligand; 0.1 µM): 100%
CN(c1nccc(-c2cnn3ncccc23)n1)C1CC1 — remaining binding (binding; 1 µM): 87%
O=C(c1ccc(Nc2ncc(Cl)c(-c3cc4ccccc4s3)n2)cc1)N1CCC(N2CCCC2)CC1 — remaining binding (binding, competition with immobilised ligand; 1 µM): 0%
COc1ccnn2ncc(-c3ccnc(N(C)C)n3)c12 — remaining binding (binding; 1 µM): 85%
O=C(NCCCN1CCOCC1)c1ccc(Nc2ncc(Cl)c(-c3ccc(Cl)s3)n2)cc1 — remaining binding (binding, competition with immobilised ligand; 1 µM): 0.05%
N[C@H]1CCN(c2nccc(-c3cnn4ncccc34)n2)C1 — remaining binding (binding; 1 µM): 98%
CN(C)c1ncnc(-c2ccc3nc(Nc4cc(CN5CCN(C(=O)CC(F)(F)F)CC5)ccn4)[nH]c3c2)c1Cl — remaining binding (cell-free assay, competition with immobilised ligand; 1 µM): 100%
c1cnn2ncc(-c3ccnc(N4CCC45COC5)n3)c2c1 — remaining binding (binding; 1 µM): 92%
CCCCN(CCCC)C(=O)CN1C[C@H](c2cc(OC)c3c(c2)OCO3)[C@@H](C(=O)O)[C@@H]1CC(C)(C)CCC — remaining binding (cell-free assay, competition with immobilised ligand; 1 µM): 100%
CN(CCCC(F)(F)F)c1nccc(-c2cnn3ncccc23)n1 — remaining binding (binding; 1 µM): 90%
CC(=O)C1=C(C)N(c2cccc(C(F)(F)F)c2)C(=O)N[C@@H]1c1ccc(C#N)nc1 — remaining binding (cell-free assay, competition with immobilised ligand; 1 µM): 75.8%
C[C@H]1CCN(c2nccc(-c3cnn4ncccc34)n2)C1 — remaining binding (binding; 1 µM): 83%
Nc1ncc2c(n1)-c1c([nH]c3ccc(C#CC4CC4)cc13)CCCC2 — remaining binding (binding, competition with immobilised ligand; 1 µM): 100%
